# Results: ChEMBL document CHEMBL1125042, “Hypolipidemic activity of rifamycin derivatives” (J Med Chem, 1990)
# Key:
# [1] = system: Rattus norvegicus; assay: Hypolipidemic activity was determined in male rats, and high-density lipoprotein level was determined at 10 mg/kg; type: functional
# Outline: (§1)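 Male Wistar rats (200–230 g), eight per group, were dosed orally in PEG 400 at 8 a.m. for 4 days, plus a second dose at 4 p.m. on day 4. Rats were fasted 16 h and killed 16 h after the last dose. Sera from pairs of rats were pooled. LDL (up to 1.040 g/cm³) was separated by ultracentrifugation and the HDL infranatant taken. Cholesterol was measured enzymatically. Results are % versus vehicle control, mean ± SEM of four pools, Student's t test.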
# [2] = system: Rattus norvegicus; assay: Tested for hypolipidemic activity in male rats, cholesterol was determined in serum at 10 mg/kg; type: functional
# Outline: (§2)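 Groups of eight male Wistar rats (200–230 g) dosed orally in PEG 400, either daily for 7 days (killed 24 h after the last dose) or for 4 days with a second dose on day 4 (killed 16 h later). Fasted 16 h. Paired sera pooled, lipoproteins separated by ultracentrifugation (1.006 and 1.040 g/cm³), HDL taken as the infranatant. Cholesterol measured enzymatically; % vs vehicle, mean ± SEM of four pools.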
# [3] = system: Staphylococcus aureus; assay: Antibacterial activity against Staphylococcus aureus 10B; type: functional
# Outline: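 Agar dilution on DST agar with 2-fold drug dilutions. Inoculum of 10⁴ viable S. aureus 10B was taken from liquid-nitrogen stock, thawed 30 min and not subcultured. It was applied by multipoint replicator and incubated overnight at 37 °C. MIC is the lowest concentration inhibiting growth relative to control cultures.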
# [4] = system: Rattus norvegicus; assay: Hypolipidemic activity was determined in male rats, and low-density lipoprotein level was determined at 10 mg/kg; type: functional; outline: as §1
# [5] = Inhibitory activity against RNA polymerase was determined; set-up: species or system Escherichia coli
# Outline: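 E. coli DNA-dependent RNA polymerase inhibition measured in vitro on ether-extracted, permeabilized E. coli cells.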
# [6] = system: Rattus norvegicus; assay: Hypolipidemic activity was determined by measuring the % serum HDL in hypercholesterolemic RICO rat at a dose of 30 mg/kg; type: functional, organism-based; set-up: dose 30 mg/kg
# Outline: (§3)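 Genetically hypercholesterolemic RICO rats (Tif:RAI,f,SPF) were dosed orally for 7 days. Sera were collected after a 16 h fast and pooled in pairs. LDL (1.006–1.040 g/cm³) and HDL infranatant were separated by ultracentrifugation. Cholesterol and triglycerides were measured enzymatically. Results are % change versus vehicle control, mean ± SEM of four pools.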
# [7] = system: Rattus norvegicus; assay: Hypolipidemic activity was determined by measuring the % serum HDL in normal rat at a dose of 3 mg/kg; type: functional, organism-based; set-up: dose 3 mg/kg
# Outline: (§4)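 Normal male Wistar rats (200–230 g), eight per group, were dosed orally in PEG 400 once daily for 7 days. They were fasted 16 h and killed 24 h after the last dose. Serum from pairs was pooled and LDL/HDL fractions were ultracentrifuged. Cholesterol and triglycerides were measured enzymatically. Results are % versus vehicle control, mean ± SEM of four pools, Student's t test.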
# [8] = system: Rattus norvegicus; assay: Hypolipidemic activity was determined by measuring the % serum triglycerides in normal rat at a dose of 10 mg/kg; type: functional, organism-based; set-up: dose 10 mg/kg; outline: as §4
# [9] = system: Rattus norvegicus; assay: Hypolipidemic activity was determined by measuring the % serum HDL in hypercholesterolemic RICO rat at a dose of 10 mg/kg; type: functional, organism-based; set-up: dose 10 mg/kg; outline: as §3
# [10] = system: Rattus norvegicus; assay: Hypolipidemic activity was determined by measuring the % serum triglycerides in hypercholesterolemic RICO rat at a dose of 30 mg/kg; type: functional, organism-based; set-up: dose 30 mg/kg; outline: as §3
# [11] = system: Rattus norvegicus; assay: Hypolipidemic activity was determined by measuring the % serum triglycerides in hypercholesterolemic RICO rat at a dose of 3 mg/kg; type: functional, organism-based; set-up: dose 3 mg/kg; outline: as §3
# [12] = system: Rattus norvegicus; assay: Hypolipidemic activity was determined by measuring the % serum LDL in normal rat at a dose of 3 mg/kg; type: functional, organism-based; set-up: dose 3 mg/kg; outline: as §4
# [13] = system: Rattus norvegicus; assay: Hypolipidemic activity was determined by measuring the % serum cholesterol in normal rat at a dose of 10 mg/kg; type: functional, organism-based; set-up: dose 10 mg/kg; outline: as §4
# [14] = system: Rattus norvegicus; assay: Hypolipidemic activity was determined by measuring the % serum cholesterol in normal rat at a dose of 30 mg/kg; type: functional, organism-based; set-up: dose 30 mg/kg; outline: as §4
# [15] = system: Rattus norvegicus; assay: Hypolipidemic activity was determined by measuring the % serum cholesterol in hypercholesterolemic RICO rat at a dose of 30 mg/kg; type: functional, organism-based; set-up: dose 30 mg/kg; outline: as §3
# [16] = system: Rattus norvegicus; assay: Hypolipidemic activity was determined by measuring the % serum cholesterol in normal rat at a dose of 1 mg/kg; type: functional, organism-based; set-up: dose 1 mg/kg; outline: as §4
# [17] = system: Rattus norvegicus; assay: Hypolipidemic activity was determined in male rats, and low-density lipoprotein level was determined at 20 mg/kg; type: functional; outline: as §1
# [18] = system: Rattus norvegicus; assay: Hypolipidemic activity was determined by measuring the % serum triglycerides in normal rat at a dose of 1 mg/kg; type: functional, organism-based; set-up: dose 1 mg/kg; outline: as §4
# [19] = system: Rattus norvegicus; assay: Hypolipidemic activity was determined in male rats, and high-density lipoprotein level was determined at 20 mg/kg; type: functional; outline: as §1
# [20] = system: Rattus norvegicus; assay: Hypolipidemic activity was determined by measuring the % serum HDL in hypercholesterolemic RICO rat at a dose of 3 mg/kg; type: functional, organism-based; set-up: dose 3 mg/kg; outline: as §3
# [21] = system: Rattus norvegicus; assay: Hypolipidemic activity was determined by measuring the % serum HDL in normal rat at a dose of 10 mg/kg; type: functional, organism-based; set-up: dose 10 mg/kg; outline: as §4
# [22] = system: Rattus norvegicus; assay: Hypolipidemic activity was determined by measuring the % serum LDL in normal rat at a dose of 10 mg/kg; type: functional, organism-based; set-up: dose 10 mg/kg; outline: as §4
# [23] = system: Rattus norvegicus; assay: Hypolipidemic activity was determined by measuring the % serum triglycerides in normal rat at a dose of 30 mg/kg; type: functional, organism-based; set-up: dose 30 mg/kg; outline: as §4
# [24] = system: Rattus norvegicus; assay: Hypolipidemic activity was determined by measuring the % serum LDL-cholesterol in hypercholesterolemic RICO rat at a dose of 10 mg/kg; type: functional, organism-based; set-up: dose 10 mg/kg; outline: as §3
# [25] = system: Rattus norvegicus; assay: Hypolipidemic activity was determined by measuring the % serum cholesterol in hypercholesterolemic RICO rat at a dose of 3 mg/kg; type: functional, organism-based; set-up: dose 3 mg/kg; outline: as §3
# [26] = system: Rattus norvegicus; assay: Hypolipidemic activity was determined by measuring the % serum cholesterol in hypercholesterolemic RICO rat at a dose of 10 mg/kg; type: functional, organism-based; set-up: dose 10 mg/kg; outline: as §3
# [27] = system: Rattus norvegicus; assay: Hypolipidemic activity was determined by measuring the % serum cholesterol in normal rat at a dose of 3 mg/kg; type: functional, organism-based; set-up: dose 3 mg/kg; outline: as §4
# [28] = system: Rattus norvegicus; assay: Hypolipidemic activity was determined by measuring the % serum triglycerides in hypercholesterolemic RICO rat at a dose of 10 mg/kg; type: functional, organism-based; set-up: dose 10 mg/kg; outline: as §3
# [29] = system: Rattus norvegicus; assay: Hypolipidemic activity was determined by measuring the % serum LDL in normal rat at a dose of 30 mg/kg; type: functional, organism-based; set-up: dose 30 mg/kg; outline: as §4
# [30] = system: Rattus norvegicus; assay: Hypolipidemic activity was determined by measuring the % serum triglycerides in normal rat at a dose of 3 mg/kg; type: functional, organism-based; set-up: dose 3 mg/kg; outline: as §4
# [31] = system: Rattus norvegicus; assay: Tested for hypolipidemic activity in male rats, cholesterol was determined in serum at 20 mg/kg; type: functional; outline: as §2
# [32] = system: Rattus norvegicus; assay: Hypolipidemic activity was determined by measuring the % serum LDL in normal rat at a dose of 1 mg/kg; type: functional, organism-based; set-up: dose 1 mg/kg; outline: as §4
# [33] = system: Rattus norvegicus; assay: Hypolipidemic activity was determined by measuring the % serum LDL-cholesterol in hypercholesterolemic RICO rat at a dose of 3 mg/kg; type: functional, organism-based; set-up: dose 3 mg/kg; outline: as §3
# [34] = system: Rattus norvegicus; assay: Hypolipidemic activity was determined by measuring the % serum HDL in normal rat at a dose of 1 mg/kg; type: functional, organism-based; set-up: dose 1 mg/kg; outline: as §4
# [35] = system: Rattus norvegicus; assay: Hypolipidemic activity was determined by measuring the % serum HDL in normal rat at a dose of 30 mg/kg; type: functional, organism-based; set-up: dose 30 mg/kg; outline: as §4
# [36] = system: Rattus norvegicus; assay: Hypolipidemic activity was determined by measuring the % serum LDL-cholesterol in hypercholesterolemic RICO rat at a dose of 30 mg/kg; type: functional, organism-based; set-up: dose 30 mg/kg; outline: as §3
compound,measurement,setting,value
COC1/C=C/OC2(C)Oc3c(C)c(O)c4c(O)c(c(N5CCN(Cc6c(C)cc(C)cc6C)CC5)c(O)c4c3C2=O)NC(=O)C(C)CCCC(C)C(O)C(C)C(O)C(C)C(OC(C)=O)C1C (stereo not given),Activity,[1],-36%
same,Activity,[2],-40%
same,MIC,[3],0.2 µg/mL
same,Activity,[4],-59%
same,IC50,[5],6.5 µg/mL
COC1/C=C/OC2(C)Oc3c(C)c(O)c4c(O)c(c(N5CCN(Cc6c(C)cc(C)cc6C)CC5)c(O)c4c3C2=O)NC(=O)/C(C)=C\C=C\C(C)C(OC(C)=O)C(C)C(OC(C)=O)C(C)C(OC(C)=O)C1C (stereo not given),Activity,[1],-24%
same,Activity,[2],-24%
same,MIC,[3],4 µg/mL
same,Activity,[4],-19%
COC1/C=C/OC2(C)Oc3c(C)c(O)c4c(O)c(c(N5CCN(Cc6c(C)cc(C)cc6C)CC5)c(O)c4c3C2=O)NC(=O)/C(C)=C\C=C\C(C)C(O)C(C)C(O)C(C)C(OC(C)=O)C1C (stereo not given),Serum HDL-cholesterol,[6],-72%
same,Serum HDL-cholesterol,[7],-14%
same,Serum triglyceride,[8],-18%
same,Serum HDL-cholesterol,[9],-30%
same,Serum triglyceride,[10],-55%
same,Serum triglyceride,[11],8%
same,Serum LDL-cholesterol,[12],-28%
same,Serum cholesterol,[13],-42%
same,Serum cholesterol,[14],-72%
same,Serum cholesterol,[15],-65%
same,Serum cholesterol,[16],0%
same,Activity,[1],-38%
same,Activity,[17],-79%
same,Serum triglyceride,[18],11%
same,Activity,[19],-58%
same,Serum HDL-cholesterol,[20],-7%
same,Serum HDL-cholesterol,[21],-46%
same,Serum LDL-cholesterol,[22],-53%
same,Serum triglyceride,[23],-50%
same,Serum LDL-cholesterol,[24],-42%
same,Activity,[2],-35%
same,Serum cholesterol,[25],-8%
same,Serum cholesterol,[26],-30%
same,Serum cholesterol,[27],-11%
same,Serum triglyceride,[28],-17%
same,Serum LDL-cholesterol,[29],-64%
same,Serum triglyceride,[30],-3%
same,Activity,[31],-63%
same,Serum LDL-cholesterol,[32],-11%
same,Serum LDL-cholesterol,[33],-29%
same,Serum HDL-cholesterol,[34],-8%
same,Serum HDL-cholesterol,[35],-69%
same,MIC,[3],0.01 µg/mL
same,Activity,[4],-43%
same,Serum LDL-cholesterol,[36],-68%
same,IC50,[5],0.3 µg/mL
